Yeast growth tox: Compounds toxic to wild-type S. cerevisiae growth; A595 turbidity, 16 h; growth inhibition, % at 25 µM (by protocol); hit rate 0.3% among 30,000; AID 685;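 active means mutant and wild-type yeast strains alike exhibit over 30% growth inhibition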
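Schedule: 16 h growth with compound, 30 °C. System: yeast, wild-type or eIF2Bepsilon-R284H mutant. Doses: one dose, 25 µM compound[…]. Buffer or medium: YPD. Signal: turbidity measured as absorbance at 595 nm. Read-out basis: growth inhibition (%) versus cell controls and blanks.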
eIF2B yeast act: eIF2B (yeast) activity modulation; S. cerevisiae eIF2B-epsilon R284H, GCN4-lacZ luminescence; inhibition, % at 25 µM (by protocol); hit rate 0.91% among 27,000;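 active means mutant luminescence inhibited past about 50% while wild type luminescence and mutant growth stay under set limits, limit read from the data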
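Assay system: yeast eIF2B-epsilon R284H mutant carrying GCN4–beta-galactosidase fusion / Buffer or medium: YPD / Incubation: 16 h growth with compound at 30 °C, 90 min Beta-Glo step / Detection: Beta-Glo luminescence after Z-buffer lysis, growth by 595 nm absorbance / Read-out: % inhibition of reporter signal and growth versus controls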
Each line names hits and unclear results; the compound was inactive in the other large screens; ! = a repeat was not active. The list is not random: actives were taken first. Their share in the collection is about 1%.

Cc1cccc(N(Cc2cc3ccccc3[nH]c2=O)C(=O)c2ccco2)c1C	none
CN1C(=O)CC2(CC(=O)N(Cc3ccccc3)C2)C1=O (configuration not stated)	eIF2B yeast act 61 (no result: Yeast growth tox)
COc1ccc(C(=O)Cn2nnc(-c3ccccc3NC(=O)c3ccco3)n2)cc1	none (no result: Yeast growth tox)
COc1ccccc1CC(=O)N1CCCC1	none (no result: eIF2B yeast act)
Cc1ccc(-c2nnn(CCC(=O)Nc3ccc4c(c3)OCO4)n2)cc1	none
CCOC(=O)c1ccc(NS(=O)(=O)CC)cc1	none (no result: eIF2B yeast act)
O=C(Nc1nc(-c2ccc(S(=O)(=O)N3CCCCCC3)cc2)cs1)c1cccs1	eIF2B yeast act 60.2
Cc1cc(=O)[nH]c(N=N/C(=N/Nc2ccc(O)cc2)c2ccccc2)n1	eIF2B yeast act 50.3
Cc1cc(C)cc(OCC(=O)OCC(=O)c2c(N)n(C)c(=O)n(C)c2=O)c1	none (no result: eIF2B yeast act)
c1ccc(-c2ccc3c(c2)c2c4n3CCN=C4CCC2)cc1	none
N#CC1=C(SCC(=O)c2ccc(Cl)cc2)NC2=C(C(=O)CCC2)C1c1ccco1 (configuration not stated)	eIF2B yeast act 51
Cc1cc2c(cc1C)CSC(c1ccccc1O)SC2	Yeast growth tox 81 (no result: eIF2B yeast act)
OCCn1c(Cl)nc2ccccc21	none
Cc1ccc(NC(=O)CSC2=C(C#N)C(c3ccco3)C3=C(CCCC3=O)N2)cc1 (configuration not stated)	none
CN(C)CCN1C(=O)C(O)=C(C(=O)c2ccco2)C1c1ccccc1F (configuration not stated)	eIF2B yeast act 62.9
CCC1(C)N(O)C(C)(C)C(c2ccc(F)cc2)=[N+]1[O-] (configuration not stated)	none
NC(=O)CSC1=Nc2ccccc2C2=NC(CC(=O)NCc3cccs3)C(=O)N12 (configuration not stated)	eIF2B yeast act 52.0
COc1ccc(S(=O)(=O)Nc2nc3n(n2)C(c2ccc(Cl)cc2)CC(=O)N3)cc1 (configuration not stated)	none
CCOC(=O)CN(C(=O)Cn1nnc2ccccc21)C(C(=O)NCCOC)c1ccccc1C (configuration not stated)	none
COc1ccc2c(CC#N)c[nH]c2c1	none
Fc1ccc(Nc2nc(Oc3ccc4c(c3)OCO4)nc(N3CCOCC3)n2)c(F)c1	eIF2B yeast act 56.7
CCN(CC)CCNC(=O)Cn1nc(-c2ccccc2)c2ccccc2c1=O	none
CCCC1COC(Cn2cncn2)(c2ccc(C)cc2)O1 (configuration not stated)	Yeast growth tox 93
COC(=O)c1cc2c(=O)n3ccccc3nc2n(C)c1=N	Yeast growth tox 32
COc1ccc(C(=O)n2ccc(C)n2)cc1Br	none (no result: eIF2B yeast act)
COc1ccc(N(CC(=O)NC2CCCCCC2)S(=O)(=O)c2c(C)nn(C)c2C)cc1	none
Cc1ccc(-n2nc(C)c3c2OC(N)=C(C#N)C3c2ccccc2F)cc1 (configuration not stated)	none
CC(C)CCN1C(=O)c2ccc(C(=O)NCC3CCCO3)cc2C1=O (configuration not stated)	none
COc1ccccc1CC(=O)N1CCN(c2cccc(C(F)(F)F)c2)CC1	eIF2B yeast act 50
CC1Cc2ccccc2N1C(=O)c1cc2c(=O)n3ccccc3nc2n1C (configuration not stated)	none
COC1(OC)N=C(NC(=O)Nc2ccccc2)C2(C#N)C(c3ccccc3)C12C#N (configuration not stated)	none
Cc1ccc(-c2nc(=S)c3c(n2CCN2CCOCC2)CC(C)(C)OC3)cc1	none (no result: eIF2B yeast act)
CCOCCCNC(=O)C1CCN(c2cc(C)nc3c(-c4ccc(OC)c(OC)c4)c(C)nn23)CC1	eIF2B yeast act 63.3
O=C(OCC#CCSc1nnc(-c2ccc([N+](=O)[O-])cc2)o1)c1cccs1	none
Cc1[nH][nH]c(=O)c1C(c1ccc(-c2ccc(Cl)c(Cl)c2)o1)c1c(C)[nH][nH]c1=O	Yeast growth tox 45.8
Cc1ccc(S(=O)(=O)Oc2ccc(C(c3c(C)[nH][nH]c3=O)c3c(C)[nH][nH]c3=O)cc2)cc1	none
CCS(=O)(=O)N1CCCC(C(=O)NCCN(C)Cc2ccccc2)C1 (configuration not stated)	eIF2B yeast act 62.2
Cc1cc(N2CCN(C(=O)c3ccco3)CC2)n2ncc(-c3ccccc3)c2n1	Yeast growth tox 94
CCOC(=O)C1(CCSC)NC(c2ccco2)C2C(=O)N(C)C(=O)C21 (configuration not stated)	eIF2B yeast act 72
COC(=O)c1ccc(OCC(=O)c2ccccc2)cc1	none
O=S(=O)(/C=C/c1ccccc1)N1CCN(c2cccc(Cl)c2)CC1	none
CN(C)CCN1C(=O)C(O)=C(C(=O)c2cc3ccccc3o2)C1c1ccccn1 (configuration not stated)	none
Cc1ccc2c(c1)SC1=NC(c3ccccc3)(C(F)(F)F)NC(=O)N12 (configuration not stated)	none
Cc1cc(C)nc(N(C#N)CCOc2ccccc2)n1	none
Cc1c(N=Cc2c(O)n(Cc3ccco3)c(=O)c3ccccc23)c(=O)n(-c2ccccc2)n1C	eIF2B yeast act 50.6!
CN(Cc1ccccc1)C1CC(=O)N(c2ccc(C(=O)O)cc2)C1=O (configuration not stated)	none
COCCn1nnnc1CN(CCc1ccccc1)Cc1cc2ccc(C)cc2[nH]c1=O	none
Cc1cc(N2CCOCC2)n2ncc(-c3ccccc3)c2n1	none
CCOC(=O)c1ccc(N2C(=O)C=CC2=O)cc1	Yeast growth tox 90.0
O=S(=O)(NCCc1ccccc1F)c1cccc(S(=O)(=O)N2CCOCC2)c1	none
COc1ccc(-c2nnc(SCC(=O)NC(=O)NCc3ccccc3)o2)cc1	none (no result: eIF2B yeast act)
Cc1cc(N2CCC(C)CC2)n2nc(C)c(-c3ccccc3)c2n1	none
CCS(=O)(=O)N1CCCC(C(=O)NCc2cccc(OC)c2)C1 (configuration not stated)	none
COc1cccc(-c2[nH]nc3c2C(c2ccoc2)C(C#N)=C(N)O3)c1 (configuration not stated)	none
COc1ccccc1/C=N/n1c(C)nnc1-n1nc(C)cc1C	none
CCOC(=O)Cc1csc(NC(=O)CCc2ccc(S(=O)(=O)N3CCOCC3)cc2)n1	eIF2B yeast act 57.4
O=C(Nc1nc2ccc(Cl)cc2s1)C1CCCO1 (configuration not stated)	Yeast growth tox 30 (no result: eIF2B yeast act)
Cc1cc(Br)ccc1NC(=O)CNC(=O)CN(C)Cc1nc2ccccc2c(=O)[nH]1	none
N/C(=N\OC(=O)c1ccccc1Cl)c1cccnc1	none
CNC(=O)Cn1nc(-c2ccc(C)c(S(=O)(=O)N(C)C)c2)c2ccccc2c1=O	eIF2B yeast act 62
CCOC(=O)N1CCN(C(=O)c2nn(-c3cc(OC)cc(OC)c3)c(=O)c3ccccc23)CC1	eIF2B yeast act 57
O=C(COC(=O)CCc1ccc(S(=O)(=O)N2CCOCC2)cc1)Nc1ccc(Cl)cn1	none
COCCCNC(=O)CSC1=Nc2ccccc2C2=NC(CC(=O)NCc3ccccc3)C(=O)N12 (configuration not stated)	none
CN(C)c1nc(N(C)C)nc(N(C#N)CCOc2ccccc2)n1	eIF2B yeast act 50 (no result: Yeast growth tox)
CCCCCC(=O)N(O)C1CC(=O)N(c2ccccc2)C1=O (configuration not stated)	Yeast growth tox 38
CCOC(=O)/C=c1\sc2n(c1=O)CCN=2	none
c1ccc(Oc2nc(Oc3ccccc3)nc(N3CCOCC3)n2)cc1	none
CN(C)c1cccc(C(=O)OCC(=O)NCC2CCCO2)c1 (configuration not stated)	none
CCSc1nc2c(sc3ccccc32)c(=O)n1C(C)C	none (no result: eIF2B yeast act)
Cc1c(NC(=O)CSc2ccccc2C(=O)Nc2cccnc2)c(=O)n(-c2ccccc2)n1C	none
C=C(C)CSc1nnc([C@@H]2CCCN2C(=O)OC(C)(C)C)o1	none
CCOc1ccc(NS(=O)(=O)c2ccc(NC(=O)C3CCCO3)cc2)cc1 (configuration not stated)	none
CC1(C)Cc2c(c(=S)nc(-c3ccccc3)n2CCOCCO)CO1	eIF2B yeast act 51
